For experiment [1], the system named is MCF7. The experiment is described as follows: Downregulation of ERalpha protein levels in human MCF7 cells at 10 uM after 6 hrs by Western blot method. It is filed as functional, cell-based. Put shortly: (§1)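 MCF-7 breast cancer cells were incubated with compound or DMSO vehicle for 6 h. Compound was given at 10 µM in single-dose comparisons, or at 1 to 30 µM in the dose series. Whole-cell protein was extracted and ERα protein level was assessed by Western blotting.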
On the technique in general: A western blot detects proteins with antibodies after separation by electrophoresis.

Experiment [2] relates to MCF7. Kind of experiment: Upregulation of ERalpha protein levels in human MCF7 cells at 10 uM after 6 hrs by Western blot method. It is filed as functional, cell-based. Put shortly: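 MCF-7 human breast cancer cells exposed to 10 µM compound or DMSO vehicle for 6 h. Whole-cell protein extracted, and ERα protein level assessed by Western blotting against the DMSO-treated control.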

Experiment [3] relates to MCF7. Kind of experiment: Downregulation of ERalpha protein levels in human MCF7 cells at 1 to 30 uM after 6 hrs by Western blot method. It is filed as functional, cell-based. An outline of the steps: as §1
In experiment [4] the test system is MCF7. Kind of experiment: Downregulation of ERalpha protein levels in human MCF7 cells at 10 uM after 6 hrs by Western blot method in presence of proteasome inhibitor MG132. It is filed as functional, cell-based.
Experiment [5] has as its target T1, Estrogen receptor (Homo sapiens) (UniProt P03372).
T1 sequence (whole entry): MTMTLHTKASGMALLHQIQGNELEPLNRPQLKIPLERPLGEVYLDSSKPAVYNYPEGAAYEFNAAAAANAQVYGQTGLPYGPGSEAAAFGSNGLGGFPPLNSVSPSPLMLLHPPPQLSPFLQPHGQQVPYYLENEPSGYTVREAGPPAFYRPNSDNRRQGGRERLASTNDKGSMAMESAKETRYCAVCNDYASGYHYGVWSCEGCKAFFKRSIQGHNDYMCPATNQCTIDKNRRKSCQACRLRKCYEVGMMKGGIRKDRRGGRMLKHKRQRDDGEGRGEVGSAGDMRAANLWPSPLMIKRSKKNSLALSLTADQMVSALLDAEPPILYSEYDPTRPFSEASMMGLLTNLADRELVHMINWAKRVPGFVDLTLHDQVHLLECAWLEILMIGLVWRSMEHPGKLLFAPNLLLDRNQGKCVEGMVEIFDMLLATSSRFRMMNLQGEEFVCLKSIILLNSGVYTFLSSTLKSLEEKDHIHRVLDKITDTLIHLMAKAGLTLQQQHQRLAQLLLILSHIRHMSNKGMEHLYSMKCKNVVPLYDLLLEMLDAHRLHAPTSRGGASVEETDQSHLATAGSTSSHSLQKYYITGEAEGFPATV
Kind of experiment: Antagonist activity at ERalpha in human MCF7 cells assessed as inhibition of E2-induced pS2 mRNA expression after 9 hrs by RT-PCR analysis. Type of experiment: cell-based. An outline of the steps: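 MCF-7 cells treated with compound across 0.1 to 10 µM, with or without 10 nM E2, for 9 h. Total RNA was extracted and reverse-transcribed. pS2 mRNA was quantified by real-time PCR.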

In experiment [6] the test system is MCF7. The experiment is described as follows: Downregulation of ERalpha protein levels in human MCF7 cells after 6 hrs by Western blot method. Type of experiment: functional, cell-based. Put shortly:
as §1

In experiment [7] the test system is MCF7. Kind of experiment: Downregulation of ERalpha protein levels in human MCF7 cells at 30 uM after 6 hrs by Western blot method. It is filed as functional, cell-based. Put shortly:
as §1

Active and inactive are the calls of the source. No cut-off for these calls is given here.

For `CCCCCCCCCCCCN(C)CCOc1ccc(/C(=C(/CC)c2ccccc2)c2ccc(O)cc2)cc1`, the outcome in the experiment with MCF7 [1] was inactive.
Regarding `CCC(=C(c1ccc(O)cc1)c1ccc(OCCN(C)C)cc1)c1ccccc1`, the result in the experiment on MCF7 [2] was Active.
Take `CCCCCCNCCOc1ccc(/C(=C(/CC)c2ccccc2)c2ccc(O)cc2)cc1`: the outcome in the experiment on MCF7 [1] and in the experiment with MCF7 [3] was inactive.
In the case of `CC/C(=C(\c1ccc(O)cc1)c1ccc(OCCNC)cc1)c1ccccc1`, the result in the experiment with MCF7 [2] was Active.
On to `CCCCCCCCCCCCN(CCCCCCCCCCCC)CCOc1ccc(/C(=C(/CC)c2ccccc2)c2ccc(O)cc2)cc1`, for which, in the experiment with MCF7 [1], the result was inactive.
In the case of `CCCCCCCCCCCCNCCOc1ccc(/C(=C(/CC)c2ccccc2)c2ccc(O)cc2)cc1`, the outcome in the experiment with MCF7 [4] was inactive. Besides, the outcome with MCF7 [1] and in the experiment on MCF7 [7] was Active. Moreover, the inhibition entry in experiment [5] was “Dose-dependent effect”. Moreover, the Activity result in the experiment with MCF7 [6] was “Dose-dependent effect”.
For `CCCCCCCCCCCCCCCCCCNCCOc1ccc(/C(=C(/CC)c2ccccc2)c2ccc(O)cc2)cc1`, in the experiment on MCF7 [1], the result was inactive.

The record behind these values is ChEMBL document CHEMBL3098128, “Design and synthesis of tamoxifen derivatives as a selective estrogen receptor down-regulator” (Bioorg Med Chem Lett, 2014).
